Laboratory results from ChEMBL document CHEMBL5647699, “Discovery of a chemical probe for PRDM9” (Nat Commun, 2019).
Activity calls are given as the source filed them. The rule behind the calls is not given here.

How the values were obtained:
[1] = target: Histone-arginine methyltransferase CARM1 (Homo sapiens) (UniProt Q86X55); experiment: Inhibition of PRMT4 (unknown origin) at 1 to 10 uM; conditions: dose 1-10 µM
[2] = test system: HEK-293T; experiment: Cytotoxicity against HEK293T cells at 10 uM measured after 4 days by IncuCyte zoom live-cell imaging analysis; type: toxicity, cell-based; conditions: human, 96 h, time 4 day
[3] = test system: HEK-293T; experiment: Cytotoxicity against HEK293T cells at 3 uM measured after 4 days by IncuCyte zoom live-cell imaging analysis; type: toxicity, cell-based; conditions: human, 96 h, time 4 day
[4] = target: Histone-lysine N-methyltransferase NSD3 (Homo sapiens) (UniProt Q9BZ95); experiment: Inhibition of NSD3 (unknown origin) at 1 to 10 uM; conditions: dose 1-10 µM
[5] = test system: RPMI-8226; experiment: Cytotoxicity against human RPMI-8226 cells at upto 30 uM measured for 3 to 6 days by celltiter glo assay; type: functional, cell-based; conditions: time 3-6 day
[6] = target: Histone-lysine N-methyltransferase 2C (Homo sapiens) (UniProt Q8NEZ4); experiment: Inhibition of MLL3 (unknown origin) at 1 to 10 uM; conditions: dose 1-10 µM
[7] = test system: Spermatocyte; experiment: Induction of meiotic defect in wild type mouse spermatocyte assessed as non homologous synapsis by SYCP1/SYCP3 staining based immunofluorescence assay; type: functional, cell-based
[8] = target: Protein arginine N-methyltransferase 1 (Homo sapiens) (UniProt Q99873); experiment: Inhibition of PRMT1 (unknown origin) at 1 to 10 uM; conditions: dose 1-10 µM
[9] = target: N-lysine methyltransferase SMYD2 (Homo sapiens) (UniProt Q9NRG4); experiment: Inhibition of SMYD2 (unknown origin) at 1 to 10 uM; conditions: dose 1-10 µM
[10] = target: Histone-lysine N-methyltransferase PRDM9 (Homo sapiens) (UniProt Q9NQV7); experiment: Inhibition of FLAG tagged PRDM9 transfected in HEK293T cells assessed as inhibition of trimethylation H3K4 at 10 uM measured after 20 hrs by Western blot analysis; type: cell-based
Histone-lysine N-methyltransferase PRDM9 (Homo sapiens), sequence (Q9NQV7 whole entry): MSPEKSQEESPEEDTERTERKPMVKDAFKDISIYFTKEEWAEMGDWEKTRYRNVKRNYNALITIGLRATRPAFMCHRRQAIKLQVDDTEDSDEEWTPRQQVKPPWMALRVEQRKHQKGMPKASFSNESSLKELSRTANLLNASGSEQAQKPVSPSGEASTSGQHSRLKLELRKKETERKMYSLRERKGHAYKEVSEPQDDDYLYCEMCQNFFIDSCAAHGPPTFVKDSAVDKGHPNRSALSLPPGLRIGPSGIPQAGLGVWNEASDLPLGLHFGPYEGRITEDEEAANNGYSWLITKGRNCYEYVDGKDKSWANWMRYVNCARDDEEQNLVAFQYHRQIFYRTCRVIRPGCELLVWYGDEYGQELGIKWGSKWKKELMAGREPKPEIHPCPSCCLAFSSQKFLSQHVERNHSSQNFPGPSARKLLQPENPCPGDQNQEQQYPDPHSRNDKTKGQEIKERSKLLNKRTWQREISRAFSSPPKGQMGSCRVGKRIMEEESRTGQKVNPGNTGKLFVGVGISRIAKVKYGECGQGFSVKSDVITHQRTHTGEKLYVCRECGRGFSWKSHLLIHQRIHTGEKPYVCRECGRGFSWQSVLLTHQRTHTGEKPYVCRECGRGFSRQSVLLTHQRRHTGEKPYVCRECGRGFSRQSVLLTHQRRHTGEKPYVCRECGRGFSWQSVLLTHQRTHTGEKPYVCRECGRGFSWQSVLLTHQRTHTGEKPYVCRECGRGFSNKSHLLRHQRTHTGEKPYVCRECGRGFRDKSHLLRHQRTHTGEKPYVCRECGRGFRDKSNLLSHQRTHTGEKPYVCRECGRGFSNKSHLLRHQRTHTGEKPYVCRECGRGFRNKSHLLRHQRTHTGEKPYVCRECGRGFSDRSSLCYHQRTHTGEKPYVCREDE

[11] = test system: HCC1143; experiment: Cytotoxicity against human HCC1143 cells at upto 30 uM measured for 3 to 6 days by celltiter glo assay; type: functional, cell-based; conditions: time 3-6 day
[12] = target: Histone-lysine N-methyltransferase NSD2 (Homo sapiens) (UniProt O96028); experiment: Inhibition of NSD2 (unknown origin) at 1 to 10 uM; conditions: dose 1-10 µM
[13] = target: Histone-lysine N-methyltransferase SUV39H1 (Homo sapiens) (UniProt O43463); experiment: Inhibition of SUV39H1 (unknown origin) at 1 to 10 uM; conditions: dose 1-10 µM
[14] = test system: SK-MM-2; experiment: Cytotoxicity against human SK-MM-2 cells at upto 30 uM measured for 3 to 6 days by celltiter glo assay; type: functional, cell-based; conditions: time 3-6 day
[15] = target: Protein arginine N-methyltransferase 5 (Homo sapiens) (UniProt O14744); experiment: Inhibition of PRMT5 (unknown origin) at 1 to 10 uM; conditions: dose 1-10 µM
Protein arginine N-methyltransferase 5 (Homo sapiens), sequence (O14744 whole entry): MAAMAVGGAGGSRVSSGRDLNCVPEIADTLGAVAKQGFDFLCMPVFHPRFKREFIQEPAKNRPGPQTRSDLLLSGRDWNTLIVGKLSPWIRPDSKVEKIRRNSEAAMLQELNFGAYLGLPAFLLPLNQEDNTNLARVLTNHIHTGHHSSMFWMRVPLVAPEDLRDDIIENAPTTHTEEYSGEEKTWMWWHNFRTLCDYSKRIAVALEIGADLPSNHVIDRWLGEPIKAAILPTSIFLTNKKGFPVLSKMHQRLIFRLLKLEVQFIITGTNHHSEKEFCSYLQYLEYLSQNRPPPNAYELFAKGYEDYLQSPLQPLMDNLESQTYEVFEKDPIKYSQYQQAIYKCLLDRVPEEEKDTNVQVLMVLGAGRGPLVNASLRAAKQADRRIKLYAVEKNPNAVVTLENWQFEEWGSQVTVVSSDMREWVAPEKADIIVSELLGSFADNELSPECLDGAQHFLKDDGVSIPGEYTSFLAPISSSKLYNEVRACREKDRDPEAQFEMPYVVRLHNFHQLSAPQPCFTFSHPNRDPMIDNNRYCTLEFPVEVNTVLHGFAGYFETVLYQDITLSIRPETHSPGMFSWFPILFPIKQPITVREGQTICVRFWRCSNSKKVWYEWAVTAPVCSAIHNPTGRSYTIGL

[16] = target: DNMT3B-DNMT3L complex (Homo sapiens) (UniProt Q9UBC3+Q9UJW3); experiment: Inhibition of DNMT3B/DNMT3L (unknown origin) at 1 to 10 uM; type: protein-complex assay; conditions: dose 1-10 µM
DNMT3B-DNMT3L complex (Homo sapiens), sequence (Q9UJW3 whole entry, looked up, other chains not shown): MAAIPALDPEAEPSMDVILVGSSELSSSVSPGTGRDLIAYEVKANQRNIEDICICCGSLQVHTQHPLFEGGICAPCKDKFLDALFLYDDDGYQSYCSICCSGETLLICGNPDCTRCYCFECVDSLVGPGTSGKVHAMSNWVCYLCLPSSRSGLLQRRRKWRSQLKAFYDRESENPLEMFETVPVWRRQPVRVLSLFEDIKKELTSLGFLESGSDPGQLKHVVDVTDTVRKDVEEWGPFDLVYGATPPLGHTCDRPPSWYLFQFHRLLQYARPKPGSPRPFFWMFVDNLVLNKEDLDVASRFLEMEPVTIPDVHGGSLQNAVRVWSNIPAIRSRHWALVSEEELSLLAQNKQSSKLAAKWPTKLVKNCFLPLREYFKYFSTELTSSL

[17] = target: Protein arginine N-methyltransferase 3 (Homo sapiens) (UniProt O60678); experiment: Inhibition of PRMT3 (unknown origin) at 1 to 10 uM; conditions: dose 1-10 µM
[18] = target: DNMT3A2/3L complex (Homo sapiens) (UniProt Q9Y6K1+Q9UJW3); experiment: Inhibition of DNMT3A/DNMT3L (unknown origin) at 1 to 10 uM; type: protein-complex assay; conditions: dose 1-10 µM
DNMT3A2/3L complex (Homo sapiens), sequence (Q9UJW3 whole entry, looked up): as the sequence (Q9UJW3 whole entry, looked up, other chains not shown) above
DNMT3A2/3L complex (Homo sapiens), sequence (Q9Y6K1 whole entry, looked up): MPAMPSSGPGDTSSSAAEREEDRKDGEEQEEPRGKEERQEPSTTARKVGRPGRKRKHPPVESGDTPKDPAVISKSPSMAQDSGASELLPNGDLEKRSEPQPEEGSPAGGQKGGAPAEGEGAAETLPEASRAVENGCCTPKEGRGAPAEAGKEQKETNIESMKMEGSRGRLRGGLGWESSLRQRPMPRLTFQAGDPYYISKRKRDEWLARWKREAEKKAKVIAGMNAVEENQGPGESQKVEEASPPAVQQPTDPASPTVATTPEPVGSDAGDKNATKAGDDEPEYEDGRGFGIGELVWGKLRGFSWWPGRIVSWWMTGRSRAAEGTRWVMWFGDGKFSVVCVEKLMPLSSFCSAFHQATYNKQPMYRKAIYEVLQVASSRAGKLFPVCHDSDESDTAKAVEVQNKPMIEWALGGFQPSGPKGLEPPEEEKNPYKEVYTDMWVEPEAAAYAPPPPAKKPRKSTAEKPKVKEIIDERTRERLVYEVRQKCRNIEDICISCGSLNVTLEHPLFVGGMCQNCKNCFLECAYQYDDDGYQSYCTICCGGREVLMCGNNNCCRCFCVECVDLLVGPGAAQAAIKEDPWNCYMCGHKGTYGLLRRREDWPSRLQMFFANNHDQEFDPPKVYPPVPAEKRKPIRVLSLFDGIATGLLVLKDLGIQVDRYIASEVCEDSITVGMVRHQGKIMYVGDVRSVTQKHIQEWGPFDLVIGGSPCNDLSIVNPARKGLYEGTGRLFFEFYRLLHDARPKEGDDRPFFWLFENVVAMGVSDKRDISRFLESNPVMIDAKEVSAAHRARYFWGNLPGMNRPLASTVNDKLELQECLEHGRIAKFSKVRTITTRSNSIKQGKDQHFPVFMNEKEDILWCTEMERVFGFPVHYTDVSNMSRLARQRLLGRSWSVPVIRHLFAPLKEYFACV

[19] = target: Histone-lysine N-methyltransferase SETD7 (Homo sapiens) (UniProt Q8WTS6); experiment: Inhibition of SETD7 (unknown origin) at 1 to 10 uM; conditions: dose 1-10 µM
[20] = target: Protein arginine N-methyltransferase 9 (Homo sapiens) (UniProt Q6P2P2); experiment: Inhibition of PRMT9 (unknown origin) at 1 to 10 uM; conditions: dose 1-10 µM
[21] = target: Protein arginine N-methyltransferase 8 (Homo sapiens) (UniProt Q9NR22); experiment: Inhibition of PRMT8 (unknown origin) at 1 to 10 uM; conditions: dose 1-10 µM
[22] = target: Histone-lysine N-methyltransferase SMYD3 (Homo sapiens) (UniProt Q9H7B4); experiment: Inhibition of SMYD3 (unknown origin) at 1 to 10 uM; conditions: dose 1-10 µM
[23] = test system: Spermatocyte; experiment: Induction of meiotic defect in wild type mouse spermatocyte assessed as effect on paring of chromosomal homolog by SYCP1/SYCP3 staining based immunofluorescence assay; type: functional, cell-based
[24] = test system: HCC1806; experiment: Cytotoxicity against human HCC1806 cells at upto 30 uM measured for 3 to 6 days by celltiter glo assay; type: functional, cell-based; conditions: time 3-6 day
[25] = target: Histone-lysine N-methyltransferase PRDM7 (Homo sapiens) (UniProt Q9NQW5); experiment: Inhibition of PRDM7 (unknown origin) using biotin-tagged Histone H3 (1 to 25) and 3H-SAM as substrate incubated for 90 mins by topcount plate reader analysis
[26] = target: Protein arginine N-methyltransferase 7 (Homo sapiens) (UniProt Q9NVM4); experiment: Inhibition of PRMT7 (unknown origin) at 1 to 10 uM; conditions: dose 1-10 µM
[27] = organism: Homo sapiens; experiment: Inhibition of PRC2 (unknown origin) at 1 to 10 uM; conditions: dose 1-10 µM
[28] = target: Histone-lysine N-methyltransferase SETDB1 (Homo sapiens) (UniProt Q15047); experiment: Inhibition of SETDB1 (unknown origin) at 1 to 10 uM; conditions: dose 1-10 µM
[29] = target: Histone-lysine N-methyltransferase KMT5B (Homo sapiens) (UniProt Q4FZB7); experiment: Inhibition of SUV420H1 (unknown origin) at 1 to 10 uM; conditions: dose 1-10 µM
[30] = test system: CAL-85-1; experiment: Cytotoxicity against human CAL-85-1 cells at upto 30 uM measured for 3 to 6 days by celltiter glo assay; type: functional, cell-based; conditions: time 3-6 day
[31] = target: Histone-lysine N-methyltransferase 2A (Homo sapiens) (UniProt Q03164); experiment: Inhibition of MLL1 (unknown origin) at 1 to 10 uM; conditions: dose 1-10 µM
[32] = target: RNA 5'-monophosphate methyltransferase (Homo sapiens) (UniProt Q7Z5W3); experiment: Inhibition of BCDIN3D (unknown origin) at 1 to 10 uM; conditions: dose 1-10 µM
[33] = target: DNA (cytosine-5)-methyltransferase 1 (Homo sapiens) (UniProt P26358); experiment: Inhibition of DNMT1 (unknown origin) at 1 to 10 uM; conditions: dose 1-10 µM
[34] = target: Histone-lysine N-methyltransferase PRDM9 (Homo sapiens) (UniProt Q9NQV7); experiment: Inhibition of PRDM9 (unknown origin) at 1 to 10 uM; conditions: dose 1-10 µM
[35] = target: Histone-lysine N-methyltransferase KMT5C (Homo sapiens) (UniProt Q86Y97); experiment: Inhibition of SUV420H2 (unknown origin) at 1 to 10 uM; conditions: dose 1-10 µM
Histone-lysine N-methyltransferase KMT5C (Homo sapiens), sequence (Q86Y97 whole entry, looked up): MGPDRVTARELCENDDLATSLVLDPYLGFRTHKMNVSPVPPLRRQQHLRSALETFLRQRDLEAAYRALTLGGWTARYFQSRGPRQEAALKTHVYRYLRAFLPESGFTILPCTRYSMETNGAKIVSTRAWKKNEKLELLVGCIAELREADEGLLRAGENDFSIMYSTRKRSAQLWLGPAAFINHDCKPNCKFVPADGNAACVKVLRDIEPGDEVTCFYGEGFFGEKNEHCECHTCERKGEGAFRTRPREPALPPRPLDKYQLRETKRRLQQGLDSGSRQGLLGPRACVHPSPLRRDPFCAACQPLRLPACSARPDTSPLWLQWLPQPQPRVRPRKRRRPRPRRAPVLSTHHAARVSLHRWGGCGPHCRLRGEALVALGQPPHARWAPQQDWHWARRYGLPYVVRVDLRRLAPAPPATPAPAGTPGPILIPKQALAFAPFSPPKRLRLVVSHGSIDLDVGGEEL

[36] = target: Histone-lysine N-methyltransferase SETD2 (Homo sapiens) (UniProt Q9BYW2); experiment: Inhibition of SETD2 (unknown origin) at 1 to 10 uM; conditions: dose 1-10 µM
[37] = target: Histone-lysine N-methyltransferase SUV39H2 (Homo sapiens) (UniProt Q9H5I1); experiment: Inhibition of SUV39H2 (unknown origin) at 1 to 10 uM; conditions: dose 1-10 µM
[38] = test system: MDA-MB-436; experiment: Cytotoxicity against human MDA-MB-436 cells at upto 30 uM measured for 3 to 6 days by celltiter glo assay; type: functional, cell-based; conditions: time 3-6 day
[39] = test system: HEK-293T; experiment: Cytotoxicity against HEK293T cells at 10 uM measured after 24 hrs by IncuCyte zoom live-cell imaging analysis; type: toxicity, cell-based; conditions: human
In short: (§1)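 HEK293T cells seeded, treated next day with compound for 1 day; cell number counted by live-cell imaging after Vybrant DyeCycle Green staining; mean ± sd, n = 3.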

[40] = target: Histone-lysine N-methyltransferase ASH1L (Homo sapiens) (UniProt Q9NR48); experiment: Inhibition of ASH1L (unknown origin) at 1 to 10 uM; conditions: dose 1-10 µM
[41] = test system: HEK-293T; experiment: Cytotoxicity against HEK293T cells at 3 uM measured after 24 hrs by IncuCyte zoom live-cell imaging analysis; type: toxicity, cell-based; conditions: human; in short: as §1
[42] = target: Histone-lysine N-methyltransferase, H3 lysine-79 specific (Homo sapiens) (UniProt Q8TEK3); experiment: Inhibition of DOT1L (unknown origin) at 1 to 10 uM; conditions: dose 1-10 µM
Histone-lysine N-methyltransferase, H3 lysine-79 specific (Homo sapiens), sequence (Q8TEK3 whole entry, looked up): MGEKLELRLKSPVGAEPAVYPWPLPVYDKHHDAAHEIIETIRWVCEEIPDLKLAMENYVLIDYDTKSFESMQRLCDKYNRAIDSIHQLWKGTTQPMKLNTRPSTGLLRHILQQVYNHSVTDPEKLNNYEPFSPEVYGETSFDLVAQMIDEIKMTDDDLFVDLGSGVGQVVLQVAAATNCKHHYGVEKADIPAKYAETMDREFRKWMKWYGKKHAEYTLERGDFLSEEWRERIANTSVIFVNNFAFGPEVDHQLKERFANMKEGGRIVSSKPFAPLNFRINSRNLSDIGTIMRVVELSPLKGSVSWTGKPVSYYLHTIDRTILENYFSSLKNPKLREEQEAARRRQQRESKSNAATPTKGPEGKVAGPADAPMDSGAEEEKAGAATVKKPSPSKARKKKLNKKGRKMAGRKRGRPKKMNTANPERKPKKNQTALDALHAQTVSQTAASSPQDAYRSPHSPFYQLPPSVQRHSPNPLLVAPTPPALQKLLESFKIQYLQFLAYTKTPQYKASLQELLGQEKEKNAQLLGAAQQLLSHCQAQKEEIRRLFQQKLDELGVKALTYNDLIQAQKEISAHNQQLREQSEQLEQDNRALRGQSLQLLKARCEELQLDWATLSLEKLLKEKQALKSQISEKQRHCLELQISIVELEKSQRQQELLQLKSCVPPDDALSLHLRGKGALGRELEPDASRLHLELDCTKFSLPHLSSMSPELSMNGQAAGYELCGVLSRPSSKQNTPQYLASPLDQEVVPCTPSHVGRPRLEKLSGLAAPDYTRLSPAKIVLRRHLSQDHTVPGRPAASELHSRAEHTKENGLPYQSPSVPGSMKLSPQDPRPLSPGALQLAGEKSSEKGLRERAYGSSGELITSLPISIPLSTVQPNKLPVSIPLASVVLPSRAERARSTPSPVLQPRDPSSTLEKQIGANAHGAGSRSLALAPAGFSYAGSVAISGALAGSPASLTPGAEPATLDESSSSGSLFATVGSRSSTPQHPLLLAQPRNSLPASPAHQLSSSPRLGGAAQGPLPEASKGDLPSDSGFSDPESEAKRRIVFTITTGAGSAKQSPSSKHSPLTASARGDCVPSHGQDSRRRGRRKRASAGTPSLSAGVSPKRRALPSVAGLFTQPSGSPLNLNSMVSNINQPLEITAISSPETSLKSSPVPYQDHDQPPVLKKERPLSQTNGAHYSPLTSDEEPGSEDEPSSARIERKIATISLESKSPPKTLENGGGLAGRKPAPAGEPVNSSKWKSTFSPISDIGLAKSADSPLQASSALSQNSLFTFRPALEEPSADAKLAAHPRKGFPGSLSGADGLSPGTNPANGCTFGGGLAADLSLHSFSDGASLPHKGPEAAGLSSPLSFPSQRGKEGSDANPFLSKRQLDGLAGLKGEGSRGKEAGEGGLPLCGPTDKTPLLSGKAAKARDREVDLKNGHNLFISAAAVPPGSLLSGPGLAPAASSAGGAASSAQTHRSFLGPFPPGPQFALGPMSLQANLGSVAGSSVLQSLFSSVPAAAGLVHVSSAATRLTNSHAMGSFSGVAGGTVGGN

[43] = target: Histone-lysine N-methyltransferase EHMT1 (Homo sapiens) (UniProt Q9H9B1); experiment: Inhibition of EHMT1 (unknown origin) at 1 to 10 uM; conditions: dose 1-10 µM
[44] = target: Histone-lysine N-methyltransferase, H3 lysine-36 specific (Homo sapiens) (UniProt Q96L73); experiment: Inhibition of NSD1 (unknown origin) at 1 to 10 uM; conditions: dose 1-10 µM
[45] = target: Protein arginine N-methyltransferase 6 (Homo sapiens) (UniProt Q96LA8); experiment: Inhibition of PRMT6 (unknown origin) at 1 to 10 uM; conditions: dose 1-10 µM
[46] = target: N-lysine methyltransferase KMT5A (Homo sapiens) (UniProt Q9NQR1); experiment: Inhibition of SETD8 (unknown origin) at 1 to 10 uM; conditions: dose 1-10 µM
[47] = target: Histone-lysine N-methyltransferase EHMT2 (Homo sapiens) (UniProt Q96KQ7); experiment: Inhibition of G9a (unknown origin) at 1 to 10 uM; conditions: dose 1-10 µM

- inhibition [1]: inactive
- inhibition [4]: inactive
- inhibition [6]: inactive
- inhibition [8]: inactive
- inhibition [9]: inactive
- inhibition [10]: inactive
- inhibition [12]: inactive
- inhibition [13]: inactive
- inhibition [15]: inactive
- inhibition [16]: inactive
- inhibition [17]: inactive
- inhibition [18]: inactive
- inhibition [19]: inactive
- inhibition [20]: inactive
- inhibition [21]: inactive
- inhibition [22]: inactive
- inhibition [25]: inactive
- inhibition [26]: inactive
- inhibition [27]: inactive
- inhibition [28]: inactive
- inhibition [29]: inactive
- inhibition [31]: inactive
- inhibition [32]: inactive
- inhibition [33]: inactive
- inhibition [34]: inactive
- inhibition [35]: inactive
- inhibition [36]: inactive
- inhibition [37]: inactive
- inhibition [40]: inactive
- inhibition [42]: inactive
- inhibition [43]: inactive
- inhibition [44]: inactive
- inhibition [45]: inactive
- inhibition [46]: inactive
- inhibition [47]: inactive
SMILES: COc1cc(OC)cc(-c2noc(N3CCN(C)C4(CCN(c5ccccc5)CC4)C3)n2)c1
- Activity [2]: Toxic
- Activity [3]: Non-Toxic
- Activity [5]: inactive
- Activity [7]: inactive
- Activity [11]: inactive
- Activity [14]: inactive
- Activity [23]: inactive
- Activity [24]: inactive
- Activity [30]: inactive
- Activity [38]: inactive
- Activity [39]: Toxic
- Activity [41]: Non-Toxic
